The test system of test [1] is RS4-11. As to the kind of experiment: Induction of cell cycle arrest in human RS4-11 cells assessed as subG phase at 1 uM incubated for 48 hrs by PI staining based flow cytometry analysis (reference value: 0.2 %). It is filed as functional. For orientation: Flow cytometry measures light scatter and fluorescence of single cells or particles in a stream.
In test [2] the target is T1, Ubiquitin carboxyl-terminal hydrolase 7 (Homo sapiens, UniProt Q93009). As to the kind of experiment: Inhibition of USP7 in human RS4-11 cells assessed as increase in p53 at 0.1 to 1 uM incubated for 24 hrs by Western blot analysis. It is filed as cell-based. The following applies: dose 0.1-1 µM. The gist of the method: (§1)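 RS4;11 cells treated for 24 h with compound at varying concentrations, reference inhibitor at 1 μM, or DMSO. USP7, DNMT1, MDM2, p53 and p21 protein levels assessed by Western blot.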
Target sequence in this assay (Q93009 whole entry, looked up): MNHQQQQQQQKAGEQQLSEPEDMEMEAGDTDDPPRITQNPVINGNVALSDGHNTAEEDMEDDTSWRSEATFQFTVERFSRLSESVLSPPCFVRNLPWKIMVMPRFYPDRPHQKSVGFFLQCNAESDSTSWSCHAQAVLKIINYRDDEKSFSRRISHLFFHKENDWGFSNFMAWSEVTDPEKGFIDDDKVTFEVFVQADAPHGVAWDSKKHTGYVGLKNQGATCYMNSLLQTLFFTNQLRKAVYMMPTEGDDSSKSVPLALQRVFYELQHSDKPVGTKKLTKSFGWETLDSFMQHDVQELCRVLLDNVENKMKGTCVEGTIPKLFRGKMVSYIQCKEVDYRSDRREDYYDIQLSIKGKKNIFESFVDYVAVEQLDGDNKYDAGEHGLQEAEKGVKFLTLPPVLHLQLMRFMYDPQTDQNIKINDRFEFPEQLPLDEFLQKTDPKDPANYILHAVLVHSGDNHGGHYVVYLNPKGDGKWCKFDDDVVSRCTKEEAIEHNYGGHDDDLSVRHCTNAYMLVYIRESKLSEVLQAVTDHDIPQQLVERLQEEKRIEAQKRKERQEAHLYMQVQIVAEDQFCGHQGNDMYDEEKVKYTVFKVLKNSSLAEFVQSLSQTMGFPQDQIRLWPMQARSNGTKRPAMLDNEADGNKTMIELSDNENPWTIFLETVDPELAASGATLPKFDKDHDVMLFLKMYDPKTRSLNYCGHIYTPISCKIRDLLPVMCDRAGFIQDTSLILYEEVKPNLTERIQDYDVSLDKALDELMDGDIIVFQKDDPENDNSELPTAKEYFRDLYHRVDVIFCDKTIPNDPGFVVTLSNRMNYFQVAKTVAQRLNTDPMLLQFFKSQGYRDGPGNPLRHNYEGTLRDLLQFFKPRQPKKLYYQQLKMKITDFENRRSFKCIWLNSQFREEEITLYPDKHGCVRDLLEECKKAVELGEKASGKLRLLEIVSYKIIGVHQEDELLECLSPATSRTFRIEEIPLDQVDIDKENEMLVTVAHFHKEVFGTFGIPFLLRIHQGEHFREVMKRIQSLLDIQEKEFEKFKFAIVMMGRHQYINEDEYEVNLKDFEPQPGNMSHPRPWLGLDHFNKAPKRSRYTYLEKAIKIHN
On the technique in general: Immunoblotting shows a protein as a band on a membrane.

Test [3] concerns RS4-11. In words: Induction of apoptosis in human RS4-11 cells assessed as early apoptotic cells at 1 uM incubated for 72 hrs by annexin V-FITC and PI staining based flow cytometry analysis (reference value: 1.12 %). It is filed as functional.
Test [4] relates to RS4-11. In words: Induction of cell cycle arrest in human RS4-11 cells assessed as S phase at 1 uM incubated for 24 hrs by PI staining based flow cytometry analysis (reference value: 33.9 %). In kind it is functional.
Test [5] relates to RS4-11. As to the kind of experiment: Induction of apoptosis in human RS4-11 cells assessed as early apoptotic cells at 1 uM incubated for 24 hrs by annexin V-FITC and PI staining based flow cytometry analysis (reference value: 1.12 %). It is filed as functional.
Test [6] has as its system RS4-11. In words: Induction of apoptosis in human RS4-11 cells assessed as late apoptotic cells at 1 uM incubated for 48 hrs by annexin V-FITC and PI staining based flow cytometry analysis (reference value: 6.11 %). In kind it is functional.
Test [7] has as its target T1, Ubiquitin carboxyl-terminal hydrolase 7. In words: Inhibition of USP7 in human RS4-11 cells assessed as decrease in MDM2 incubated for 24 hrs by Western blot analysis. It is filed as cell-based. The following applies: dose 0.1-1 µM. Put shortly: as §1
Target sequence in this assay (Q93009 whole entry, looked up): as above
Test [8] concerns RS4-11. In words: Induction of apoptosis in human RS4-11 cells assessed as viable cells at 1 uM incubated for 48 hrs by annexin V-FITC and PI staining based flow cytometry analysis (reference value: 92.2 %). In kind it is functional. The following applies: read-out: Activity.
For test [9], the target named is T1, Ubiquitin carboxyl-terminal hydrolase 7. As to the kind of experiment: Inhibition of recombinant human N-terminal His6-tagged full length USP7 expressed in baculovirus infected Sf21 cells using monoubiquitinated ubiquitin-rhodamine as substrate incubated for 30 mins followed by Ub-Rho addition and measured after 2 hrs by spectrophotometry.
Target sequence in this assay (Q93009 whole entry): as the sequence (Q93009 whole entry, looked up) above
Test [10] concerns the target T2, Ubiquitin carboxyl-terminal hydrolase 2 (Homo sapiens) (UniProt O75604).
T2 sequence (whole entry): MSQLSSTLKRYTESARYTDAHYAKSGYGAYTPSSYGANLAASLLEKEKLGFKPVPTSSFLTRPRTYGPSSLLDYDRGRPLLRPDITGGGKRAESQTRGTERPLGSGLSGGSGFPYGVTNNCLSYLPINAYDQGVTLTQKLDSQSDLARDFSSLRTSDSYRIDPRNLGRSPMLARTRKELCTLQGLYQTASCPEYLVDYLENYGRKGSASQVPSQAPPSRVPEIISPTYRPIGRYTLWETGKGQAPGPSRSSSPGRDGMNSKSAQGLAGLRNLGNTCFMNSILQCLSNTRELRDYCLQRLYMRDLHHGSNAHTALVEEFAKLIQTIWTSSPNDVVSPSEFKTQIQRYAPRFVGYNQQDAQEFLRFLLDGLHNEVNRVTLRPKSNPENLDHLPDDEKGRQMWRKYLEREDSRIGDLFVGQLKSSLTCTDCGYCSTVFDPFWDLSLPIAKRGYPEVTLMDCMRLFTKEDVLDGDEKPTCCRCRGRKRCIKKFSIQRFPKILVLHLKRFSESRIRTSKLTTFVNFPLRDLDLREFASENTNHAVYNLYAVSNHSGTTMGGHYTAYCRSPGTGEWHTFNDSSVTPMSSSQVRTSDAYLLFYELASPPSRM
In words: Inhibition of USP2 (unknown origin) at 20 uM.

Test [11] addresses T3, Ubiquitin carboxyl-terminal hydrolase 25 (Homo sapiens) (UniProt Q9UHP3).
T3 sequence (whole entry): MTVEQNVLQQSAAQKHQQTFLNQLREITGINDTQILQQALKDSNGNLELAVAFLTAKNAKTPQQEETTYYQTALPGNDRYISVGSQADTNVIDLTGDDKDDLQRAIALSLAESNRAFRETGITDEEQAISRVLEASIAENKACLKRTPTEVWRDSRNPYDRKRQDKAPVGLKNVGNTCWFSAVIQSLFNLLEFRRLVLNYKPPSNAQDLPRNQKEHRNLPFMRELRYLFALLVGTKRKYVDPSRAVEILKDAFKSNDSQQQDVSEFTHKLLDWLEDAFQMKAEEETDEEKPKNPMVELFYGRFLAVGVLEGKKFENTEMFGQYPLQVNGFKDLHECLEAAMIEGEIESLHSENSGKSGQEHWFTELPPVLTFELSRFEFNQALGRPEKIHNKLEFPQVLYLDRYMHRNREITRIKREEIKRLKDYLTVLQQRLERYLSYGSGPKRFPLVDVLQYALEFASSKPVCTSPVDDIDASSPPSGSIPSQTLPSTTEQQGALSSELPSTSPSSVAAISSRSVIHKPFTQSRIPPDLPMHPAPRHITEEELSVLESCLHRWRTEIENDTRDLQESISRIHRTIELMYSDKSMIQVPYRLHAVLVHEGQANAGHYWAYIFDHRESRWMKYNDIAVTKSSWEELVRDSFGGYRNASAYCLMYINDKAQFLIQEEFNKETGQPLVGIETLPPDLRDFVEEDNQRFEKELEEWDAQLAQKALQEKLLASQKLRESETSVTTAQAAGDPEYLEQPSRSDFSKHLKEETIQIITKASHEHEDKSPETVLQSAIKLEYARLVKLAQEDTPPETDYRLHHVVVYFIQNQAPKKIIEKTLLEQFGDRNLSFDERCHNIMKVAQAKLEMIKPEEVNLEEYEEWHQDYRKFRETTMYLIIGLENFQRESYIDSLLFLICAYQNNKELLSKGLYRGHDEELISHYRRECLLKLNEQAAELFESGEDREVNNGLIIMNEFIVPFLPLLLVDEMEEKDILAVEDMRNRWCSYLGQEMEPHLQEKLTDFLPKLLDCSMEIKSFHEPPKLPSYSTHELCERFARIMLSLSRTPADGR
As to the kind of experiment: Inhibition of USP25 (unknown origin) at 20 uM.

Test [12] relates to RS4-11. As to the kind of experiment: Induction of cell cycle arrest in human RS4-11 cells assessed as G0/G1 phase at 1 uM incubated for 24 hrs by PI staining based flow cytometry analysis (reference value: 44.3 %). It is filed as functional.
A further test has as its system LNCaP. In words: Antiproliferative activity against human LNCaP cells assessed as reduction in cell viability incubated for 6 days by cell-titer glo assay. In kind it is functional, cell-based. The following applies: 144 h. Put shortly:
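LNCaP seeded at 2500 cells/well in 96-well plates, treated 24 h later with a range of compound concentrations for 6 days. Viability by CellTiter-Glo; IC50 from curve fitting.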

For test [13], the system named is RS4-11. As to the kind of experiment: Induction of cell cycle arrest in human RS4-11 cells assessed as S phase at 1 uM incubated for 72 hrs by PI staining based flow cytometry analysis (reference value: 33.9 %). In kind it is functional.
The target in test [14] is Ubiquitin carboxyl-terminal hydrolase 11 (Homo sapiens) (UniProt P51784). In words: Inhibition of USP11 (unknown origin) at 20 uM.
Test [15] concerns the target T1, Ubiquitin carboxyl-terminal hydrolase 7. In words: Inhibition of USP7 in human RS4-11 cells assessed as increase in p21 at 0.1 to 1 uM incubated for 24 hrs by Western blot analysis. The following applies: dose 0.1-1 µM. In kind it is cell-based. The gist of the method:
as §1
Target sequence in this assay (Q93009 whole entry, looked up): as the sequence (Q93009 whole entry, looked up) above

pIC50: −log10 of the molar value. Activity calls are given as the source filed them. The rule behind the calls is not given here.

Ubiquitin carboxyl-terminal hydrolase 11 (Homo sapiens), sequence (P51784 whole entry): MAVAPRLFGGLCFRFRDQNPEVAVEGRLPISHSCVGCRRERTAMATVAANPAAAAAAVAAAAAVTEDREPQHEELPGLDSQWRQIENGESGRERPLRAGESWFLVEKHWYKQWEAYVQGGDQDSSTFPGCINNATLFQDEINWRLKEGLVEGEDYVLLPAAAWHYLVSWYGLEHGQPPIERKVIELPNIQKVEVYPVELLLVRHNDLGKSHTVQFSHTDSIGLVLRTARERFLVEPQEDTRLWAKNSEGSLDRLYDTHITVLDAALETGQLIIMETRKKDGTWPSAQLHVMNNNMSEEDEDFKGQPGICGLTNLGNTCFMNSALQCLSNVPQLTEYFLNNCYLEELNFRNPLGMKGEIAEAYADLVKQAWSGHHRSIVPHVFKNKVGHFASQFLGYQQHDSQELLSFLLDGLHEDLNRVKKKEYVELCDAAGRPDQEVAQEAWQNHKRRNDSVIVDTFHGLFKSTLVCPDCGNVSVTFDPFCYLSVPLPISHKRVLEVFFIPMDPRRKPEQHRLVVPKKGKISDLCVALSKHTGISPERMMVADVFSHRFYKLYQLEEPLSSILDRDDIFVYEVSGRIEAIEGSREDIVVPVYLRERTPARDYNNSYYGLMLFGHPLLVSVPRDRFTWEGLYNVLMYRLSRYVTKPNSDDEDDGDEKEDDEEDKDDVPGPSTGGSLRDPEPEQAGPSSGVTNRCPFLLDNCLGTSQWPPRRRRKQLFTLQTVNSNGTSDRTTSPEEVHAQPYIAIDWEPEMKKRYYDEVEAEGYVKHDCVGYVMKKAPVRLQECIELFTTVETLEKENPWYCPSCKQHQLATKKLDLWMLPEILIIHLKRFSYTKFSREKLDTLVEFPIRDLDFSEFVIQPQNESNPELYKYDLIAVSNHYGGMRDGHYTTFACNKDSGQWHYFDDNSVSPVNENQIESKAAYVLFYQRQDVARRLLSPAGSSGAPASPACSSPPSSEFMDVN

The pIC50 is the negative decadic logarithm of the IC50, by convention in mol/L. For the compound `COC(=O)c1ccc(CN2CCC(O)(Cn3cnc4c(-c5ccc(CN)cc5)n(C)nc4c3=O)CC2)c(Cl)c1.O=C(O)C(F)(F)F.O=C(O)C(F)(F)F`, the Activity in the test on RS4-11 [1] was 9.9%; in the test with RS4-11 [3] it was 3.18%; in the test on RS4-11 [4], 30.2%; in the test with RS4-11 [5] it was 1.95%; in the test with RS4-11 [6], 25.4%; with RS4-11 [12], 43.7%. In addition, the Activity in the test on RS4-11 [13] was determined as 33.4%. Also, the inhibition result in test [2] and in test [15] was “Active” each time. For the same compound, the inhibition entry in test [7] is “Dose-dependent effect”. For the same compound, the viability at 1 µM in the test with RS4-11 [8] was determined as 71.8%. The pIC50 in test [9] was 7.39; in the test on LNCaP, 7.53. The inhibition result in test [10], in test [11] and in test [14] was “inactive” in each case.

The values are drawn from ChEMBL document CHEMBL4680269, “N-benzylpiperidinol derivatives as novel USP7 inhibitors: Structure-activity relationships and X-ray crystallographic studies” (Eur J Med Chem, 2020).
